# Measured values as given in ChEMBL document CHEMBL1134965, “Discovery and biological characterization of capromorelin analogues with extended half-lives” (Bioorg Med Chem Lett, 2002).
# Legend:
# [1] = Volume of distribution was determined in canine following intravenous (iv) administration of drug (1 mg/kg).; assay type: ADME, organism-based, Canis lupus familiaris; conditions: dog, in vivo
# Method in brief: (§1)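 Male beagle dogs given 1 mg/kg intravenously. Plasma sampling gave clearance, volume of distribution and elimination half-life, with half-life calculated over 0–8 h.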
# [2] = Plasma clearance was determined in canine following intravenous (iv) administration of drug (1 mg/kg).; assay type: ADME, organism-based, Canis lupus familiaris; conditions: dog; method in brief: as §1
# [3] = Plasma elimination half-life (08 h) was determined in canine following intravenous (iv) administration (1 mg/kg).; assay type: ADME, organism-based, Canis lupus familiaris; conditions: dog; method in brief: as §1
# [4] = target: Growth hormone secretagogue receptor type 1 (Homo sapiens, UniProt Q92847); test: In vitro binding affinity against human type 1a growth hormone secretagogue receptor (hGHS-R1a), using [125I]ghrelin as radioligand.
# Method in brief: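 Competitive displacement of [125I]-ghrelin from membranes of HEK293 cells over-expressing hGHS-R1a. Ki values are the average of duplicate experiments.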
# Rattus norvegicus [5] = species: Rattus norvegicus; test: In vitro effective concentration required for 50% stimulation of GH release in rat pituitary cell cultures.; assay type: functional; conditions: Pituitary gland cell
# Method in brief: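 Rat pituitary cell cultures exposed to compound. Released GH was quantified by rat-specific double-antibody radioimmunoassay. EC50 is the average of triplicate experiments.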
# Rattus norvegicus [6] = test: In vivo effective dose required for 50% stimulation of GH release in anesthetized rat model.; assay type: functional
# Method in brief: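 Anesthetized Wistar rats given compound iv, with GH release as read-out. ED50 (mg/kg) is the average of triplicate experiments.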
# [7] = Lipophilicity by octanol water distribution coefficient; assay type: physicochemical
# [8] = (§2) Oral half life was determined; assay type: ADME, organism-based; conditions: rat, in vivo
# Method in brief: (§3)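 Female Sprague–Dawley rats dosed orally at 1 mgA/kg (free base equivalents). Plasma concentration–time profile gave Cmax, Tmax and apparent oral t1/2.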
# [9] = Plasma elimination half-life was determined in female Sprague-Dawley rats following intravenous (iv) administration of drug (1 mg/kg).; assay type: ADME, organism-based; conditions: rat
# Method in brief: (§4)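 Female Sprague–Dawley rats given a 1 mgA/kg (free base equivalents) iv dose. Plasma drug levels gave mean Vd, CL and t1/2.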
# [10] = Volume of distribution was determined in female Sprague-Dawley rats following intravenous (iv) administration of drug (1 mg/kg).; assay type: ADME, organism-based; conditions: rat, in vivo; method in brief: as §4
# [11] = Plasma clearance was determined in female Sprague-Dawley rats following intravenous (iv) administration of drug (1 mg/kg).; assay type: ADME, organism-based; conditions: rat; method in brief: as §4
# [12] = (§5) Bioavailability; assay type: ADME, organism-based; conditions: rat, in vivo
# Method in brief: (§6)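 Bioavailability of the free base from a 1 mgA/kg oral dose compared with a 1 mgA/kg iv dose. Measured in female Sprague–Dawley rats and in male and female beagle dogs.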
# [13] = Time taken by the compound to achieve maximum plasma concentration at a 1 mg/kg oral dose in male and female Beagle dogs.; assay type: ADME, organism-based, Canis lupus familiaris; set-up: dose 1 mg/kg, route oral; conditions: both, dog
# Method in brief: (§7)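 Male and female beagle dogs given a single 1 mgA/kg oral dose (free base equivalents). Plasma profile gave Cmax, Tmax and apparent oral t1/2.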
# [14] = Maximum plasma concentration at a 1 mg/kg oral dose in female Sprague-Dawley rats; assay type: ADME, organism-based; set-up: dose 1 mg/kg, route oral; conditions: rat; method in brief: as §3
# [15] = as §5; assay type: ADME, organism-based, Canis lupus familiaris; conditions: dog, in vivo; method in brief: as §6
# [16] = Time taken by the compound to achieve maximum plasma concentration at a 1 mg/kg oral dose in female Sprague-Dawley rats; assay type: ADME, organism-based; set-up: dose 1 mg/kg, route oral; conditions: rat; method in brief: as §3
# [17] = as §2; assay type: ADME, organism-based, Canis lupus familiaris; conditions: dog, in vivo; method in brief: as §3
# [18] = Maximum plasma concentration at a 1 mg/kg oral dose in male and female Beagle dogs.; assay type: ADME, organism-based, Canis lupus familiaris; set-up: dose 1 mg/kg, route oral; conditions: both, dog; method in brief: as §7
# Growth hormone secretagogue receptor type 1, sequence (Q92847 whole entry): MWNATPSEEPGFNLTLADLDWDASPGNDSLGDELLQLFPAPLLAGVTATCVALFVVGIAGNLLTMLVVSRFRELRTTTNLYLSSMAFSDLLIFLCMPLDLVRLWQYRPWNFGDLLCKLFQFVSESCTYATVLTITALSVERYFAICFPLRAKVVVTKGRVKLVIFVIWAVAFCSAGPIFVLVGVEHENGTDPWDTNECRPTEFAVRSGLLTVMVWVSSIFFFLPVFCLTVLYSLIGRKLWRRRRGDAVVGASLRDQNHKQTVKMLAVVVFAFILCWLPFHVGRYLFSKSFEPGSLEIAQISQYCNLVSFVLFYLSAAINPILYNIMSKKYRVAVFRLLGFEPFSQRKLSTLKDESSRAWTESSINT
SMILES,Vd [1] [L/kg],clearance [2] [mL/min/kg],half-life [3] [h],Ki [4] [nM],EC50 (Rattus norvegicus [5]) [nM],ED50 (Rattus norvegicus [6]) [mg/kg],logD [7],half-life [8] [h],half-life [9] [h],Vd [10] [L/kg],clearance [11] [mL/min/kg],bioavailability [12] [%],Tmax [13] [h],Cmax [14] [ng/mL],bioavailability [15] [%],Tmax [16] [h],half-life [17] [h],Cmax [18] [ng/mL]
CC(C)(N)C(=O)N[C@H](COCc1ccc(F)c(F)c1)C(=O)N1CCC2=NN(C(C)(C)C)C(=O)C2(Cc2ccccc2)C1 (stereo not given in full),5.9,19,3.9,0.34,4,> 10,2.9,–,–,–,–,–,–,–,–,–,–,–
CC(C)(N)C(=O)N[C@H](COCc1ccc(F)cc1F)C(=O)N1CCC2=NN(CC(F)(F)F)C(=O)[C@]2(Cc2ccccn2)C1,1.5,5.3,3.7,5,3,0.1,1.6,3.9,1.9,4.9,46,59,1.3,88,77,0.25,4.2,260
CC(C)(N)C(=O)N[C@H](COCc1ccc(F)c(F)c1)C(=O)N1CCC2=NN(CC(F)(F)F)C(=O)C2(Cc2ccccc2)C1 (stereo not given in full),5.1,13,4.7,0.45,2,> 10,3,–,–,–,–,–,–,–,–,–,–,–
CN1N=C2CCN(C(=O)[C@@H](COCc3ccc(F)c(F)c3)NC(=O)C(C)(C)N)CC2(Cc2ccccc2)C1=O (stereo not given in full),3.5,17,2.7,18,10,0.3,1.7,–,–,–,–,–,–,–,–,–,–,–
CC(C)(N)C(=O)N[C@H](COCc1ccccc1)C(=O)N1CCC2=NN(C(C)(C)C)C(=O)C2(Cc2ccccc2)C1 (stereo not given in full),2.2,13,2.5,–,–,–,2.9,–,–,–,–,–,–,–,–,–,–,–
CN1N=C2CCN(C(=O)[C@@H](COCc3ccccc3)NC(=O)C(C)(C)N)C[C@@]2(Cc2ccccc2)C1=O [CAPROMORELIN],2,19,1.3,7,3,0.05,1.7,–,–,–,–,–,–,–,–,–,–,–
